Test results as given in ChEMBL document CHEMBL3351346, “Design, synthesis, structure-function relationship, bioconversion, and pharmacokinetic evaluation of ertapenem prodrugs” (J Med Chem, 2014).

How the values were obtained:
[1] = Stability in pH 2.0 simulated gastric fluid assessed as compound degradation to beta-lactam ring open products at 1 uM after 60 mins by LC-MS/MS method; assay type: ADME; details: read-out: Drug degradation
How it was run: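 Incubation was in simulated gastric fluid (SGF, pH 2.0) for 60 min, with loss to the β-lactam ring-opened product measured by LC-MS/MS.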

[2] = Stability in human plasma assessed as compound remaining at 50 uM at 37 degC after 60 mins by LC-MS/MS method; assay type: ADME, cell-free; details: read-out: Stability
How it was run: (§1)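 Prodrugs were incubated in rat or human plasma for 60 min. Disappearance of prodrug and concomitant appearance of ertapenem were followed by LC-MS/MS, and in selected cases monoesters from partial hydrolysis were also monitored. Ertapenem itself was incubated the same way as a control.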

[3] = Stability in rat plasma assessed as compound remaining at 50 uM at 37 degC after 60 mins by LC-MS/MS method; assay type: ADME, cell-free; details: read-out: Stability; how it was run: as §1
[4] = Stability in pH 7.4 phosphate buffer assessed as compound remaining at 50 uM after 3 hrs by LC-MS/MS method; assay type: physicochemical; details: read-out: Stability
[5] = Stability in pH 6.5 simulated gastrointestinal fluid assessed as compound remaining at 50 uM after 3 hrs by LC-MS/MS method; assay type: ADME; details: read-out: Stability
How it was run: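 Compounds at 50 μM were incubated in fasted-state simulated intestinal fluid (FaSSIF, pH 6.5) for over 3 h. Percent remaining was determined by LC-MS/MS.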

| SMILES | degraded at 1 h, 1 µM [1] [%] | remaining at 1 h, 50 µM [2] [%] | remaining at 1 h, 50 µM [3] [%] | remaining at 3 h, 50 µM [4] [%] | remaining at 3 h, 50 µM [5] [%] |
| --- | --- | --- | --- | --- | --- |
| C[C@@H](O)[C@H]1C(=O)N2C(C(=O)OCOC(=O)C(C)(C)C)=C(S[C@@H]3CN[C@H](C(=O)Nc4cccc(C(=O)O)c4)C3)[C@H](C)[C@H]12 | > 25 | 45 | 0 | > 95 | > 95 |
| C[C@@H](O)[C@H]1C(=O)N2C(C(=O)O)=C(S[C@@H]3CN[C@H](C(=O)Nc4cccc(C(=O)OCOC(=O)C(C)(C)C)c4)C3)[C@H](C)[C@H]12 | > 25 | 53 | 0 | > 95 | > 95 |
| CCC(CC)C(=O)OCOC(=O)C1=C(S[C@@H]2CN[C@H](C(=O)Nc3cccc(C(=O)OCOC(=O)C(CC)CC)c3)C2)[C@H](C)[C@@H]2[C@@H]([C@@H](C)O)C(=O)N12 | > 25 | 83 | 3 | > 95 | > 95 |
| CCC(CC)C(=O)OCOC(=O)C1=C(S[C@@H]2CN[C@H](C(=O)Nc3cccc(C(=O)O)c3)C2)[C@H](C)[C@@H]2[C@@H]([C@@H](C)O)C(=O)N12 | > 25 | 82 | 0 | > 95 | > 95 |
| CC(C)C(=O)OCOC(=O)c1cccc(NC(=O)[C@@H]2C[C@H](SC3=C(C(=O)O)N4C(=O)[C@H]([C@@H](C)O)[C@H]4[C@H]3C)CN2)c1 | > 25 | 26 | 0 | > 95 | > 95 |
| C[C@@H](O)[C@H]1C(=O)N2C(C(=O)OCOC(=O)C3CCCCC3)=C(S[C@@H]3CN[C@H](C(=O)Nc4cccc(C(=O)OCOC(=O)C5CCCCC5)c4)C3)[C@H](C)[C@H]12 | > 25 | 60 | 10 | > 95 | > 95 |
| C[C@@H](O)[C@H]1C(=O)N2C(C(=O)OCOC(=O)C3CCCCC3)=C(S[C@@H]3CN[C@H](C(=O)Nc4cccc(C(=O)O)c4)C3)[C@H](C)[C@H]12 | > 25 | 20 | 0 | > 95 | > 95 |
| CC(=O)OCOC(=O)C1=C(S[C@@H]2CN[C@H](C(=O)Nc3cccc(C(=O)OCOC(C)=O)c3)C2)[C@H](C)[C@@H]2[C@@H]([C@@H](C)O)C(=O)N12 | > 25 | 0 | 0 | > 95 | > 95 |
| CC(OC(=O)C1=C(S[C@@H]2CN[C@H](C(=O)Nc3cccc(C(=O)OC(C)OC(=O)C(C)(C)C)c3)C2)[C@H](C)[C@@H]2[C@@H]([C@@H](C)O)C(=O)N12)OC(=O)C(C)(C)C (stereo not given in full) | > 25 | 46 | 2 | > 95 | > 95 |
| C[C@@H](O)[C@H]1C(=O)N2C(C(=O)OCOC(=O)OC(C)(C)C)=C(S[C@@H]3CN[C@H](C(=O)Nc4cccc(C(=O)OCOC(=O)OC(C)(C)C)c4)C3)[C@H](C)[C@H]12 | > 25 | 67 | 8 | > 95 | > 95 |
| C[C@@H](O)[C@H]1C(=O)N2C(C(=O)OCOC(=O)OC(C)(C)C)=C(S[C@@H]3CN[C@H](C(=O)Nc4cccc(C(=O)O)c4)C3)[C@H](C)[C@H]12 | > 25 | 40 | 0 | > 95 | > 95 |
| CC(C)OC(=O)OCOC(=O)C1=C(S[C@@H]2CN[C@H](C(=O)Nc3cccc(C(=O)OCOC(=O)OC(C)C)c3)C2)[C@H](C)[C@@H]2[C@@H]([C@@H](C)O)C(=O)N12 | > 25 | 28 | 3 | > 95 | > 95 |
| CC(C)OC(=O)OCOC(=O)C1=C(S[C@@H]2CN[C@H](C(=O)Nc3cccc(C(=O)O)c3)C2)[C@H](C)[C@@H]2[C@@H]([C@@H](C)O)C(=O)N12 | > 25 | 62 | 0 | > 95 | > 95 |
| C[C@@H](O)[C@H]1C(=O)N2C(C(=O)OCOC(=O)OC3CCCCC3)=C(S[C@@H]3CN[C@H](C(=O)Nc4cccc(C(=O)OCOC(=O)OC5CCCCC5)c4)C3)[C@H](C)[C@H]12 | > 25 | 96 | 10 | > 95 | > 95 |
| C[C@@H](O)[C@H]1C(=O)N2C(C(=O)OCOC(=O)OC3CCCCC3)=C(S[C@@H]3CN[C@H](C(=O)Nc4cccc(C(=O)O)c4)C3)[C@H](C)[C@H]12 | > 25 | 46 | 0 | > 95 | > 95 |
| CCOC(=O)OCOC(=O)C1=C(S[C@@H]2CN[C@H](C(=O)Nc3cccc(C(=O)OCOC(=O)OCC)c3)C2)[C@H](C)[C@@H]2[C@@H]([C@@H](C)O)C(=O)N12 | > 25 | 1 | 0 | > 95 | > 95 |
| CCOC(=O)OCOC(=O)C1=C(S[C@@H]2CN[C@H](C(=O)Nc3cccc(C(=O)O)c3)C2)[C@H](C)[C@@H]2[C@@H]([C@@H](C)O)C(=O)N12 | > 25 | 10 | 0 | > 95 | > 95 |
| COC(=O)OCOC(=O)C1=C(S[C@@H]2CN[C@H](C(=O)Nc3cccc(C(=O)OCOC(=O)OC)c3)C2)[C@H](C)[C@@H]2[C@@H]([C@@H](C)O)C(=O)N12 | > 25 | 0 | 0 | > 95 | > 95 |
| COC(=O)OCOC(=O)C1=C(S[C@@H]2CN[C@H](C(=O)Nc3cccc(C(=O)O)c3)C2)[C@H](C)[C@@H]2[C@@H]([C@@H](C)O)C(=O)N12 | > 25 | 33 | 0 | > 95 | > 95 |
| Cc1oc(=O)oc1COC(=O)c1cccc(NC(=O)[C@@H]2C[C@H](SC3=C(C(=O)O)N4C(=O)[C@H]([C@@H](C)O)[C@H]4[C@H]3C)CN2)c1 | > 25 | 12 | 0 | > 95 | > 95 |
| CCOC(=O)C1=C(S[C@@H]2CN[C@H](C(=O)Nc3cccc(C(=O)O)c3)C2)[C@H](C)[C@@H]2[C@@H]([C@@H](C)O)C(=O)N12 | > 25 | – | – | > 95 | > 95 |
| CCOC(=O)c1cccc(NC(=O)[C@@H]2C[C@H](SC3=C(C(=O)O)N4C(=O)[C@H]([C@@H](C)O)[C@H]4[C@H]3C)CN2)c1 | > 25 | – | – | > 95 | > 95 |
| CC(C)OC(=O)C1=C(S[C@@H]2CN[C@H](C(=O)Nc3cccc(C(=O)O)c3)C2)[C@H](C)[C@@H]2[C@@H]([C@@H](C)O)C(=O)N12 | > 25 | – | – | > 95 | > 95 |
| CC(C)OC(=O)c1cccc(NC(=O)[C@@H]2C[C@H](SC3=C(C(=O)O)N4C(=O)[C@H]([C@@H](C)O)[C@H]4[C@H]3C)CN2)c1 | > 25 | – | – | > 95 | > 95 |
| CCCCCCCCCCCCCCCCOC(=O)C1=C(S[C@@H]2CN[C@H](C(=O)Nc3cccc(C(=O)OCCCCCCCCCCCCCCCC)c3)C2)[C@H](C)[C@@H]2[C@@H]([C@@H](C)O)C(=O)N12 | > 25 | 89 | 89 | > 95 | > 95 |
| C[C@@H](O)[C@H]1C(=O)N2C(C(=O)OCC(F)(F)F)=C(S[C@@H]3CN[C@H](C(=O)Nc4cccc(C(=O)O)c4)C3)[C@H](C)[C@H]12 | > 25 | 80 | 7 | > 95 | > 95 |
| C[C@@H](O)[C@H]1C(=O)N2C(C(=O)O)=C(S[C@@H]3CN[C@H](C(=O)Nc4cccc(C(=O)OCC(F)(F)F)c4)C3)[C@H](C)[C@H]12 | > 25 | – | – | > 95 | > 95 |
| CCOC(=O)C1=C(S[C@H]2C[C@@H](C(=O)Nc3cccc(C(=O)OCC)c3)N(Cc3oc(=O)oc3C)C2)[C@H](C)[C@@H]2[C@@H]([C@@H](C)O)C(=O)N12 | > 25 | 19 | 0 | > 95 | > 95 |
| C[C@@H](O)[C@H]1C(=O)N2C3=C(S[C@@H]4CN[C@@H](C4)C(=O)Nc4cccc(c4)C(=O)OCCCCOC3=O)[C@H](C)[C@H]12 | > 25 | 4 | 0 | > 95 | > 95 |
